# Results reported in PubChem BioAssay AID1665 (Sanford-Burnham Center for Chemical Genomics, 2009).
# Among all 190,000 compounds or so, about 590 (0.31%) were called active.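 Rule for the calls: active = nuclear translocation activity above 50% at 5 µM, with a well cell count of 50 or more; inconclusive = wells under 50 cells across six images, flagged as toxic; inactive = the rest.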 The list comes from a sample in which actives are over-represented; it also holds similar structures and randomly drawn compounds.
# Assay: modulators of beta-catenin nuclear translocation, primary screen, imaging, HeLa cells, immunofluorescence, high-content (AID 1665);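 for nuclear translocation activity: plate controls were DMSO negative control for no effect and GSK-3 inhibitor IX positive control for full effect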
# Settings: at 5 µM; cell count: measured here: cell count, cytotoxicity flag; nuclear translocation activity: stronger effect = higher value
# How it was run: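 Assay system: human HeLa cells, native beta-catenin; doses: 5 µM primary, 0.02–20 µM confirmation; incubation: compound treatment 24 h, 37°C, 5% CO2; technique: fluorescence imaging of beta-catenin antibody stain plus DAPI; measure: % activation, nuclear-to-cytoplasmic median beta-catenin signal ratio per cell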
SMILES,cell count,nuclear translocation activity
Cc1ccccc1-c1nc(C#N)c(NCc2ccco2)o1,1080 cells,-3.1% (inactive)
Cc1ccc(S(=O)(=O)NC(=O)N2CCCC(C)(C)C2)cc1,1150 cells,0.1% (inactive)
COc1ccc(CNC(=O)C(Cc2ccccc2)n2cccc2)cc1 (stereo not drawn),1270 cells,-0.6% (inactive)
C=CCSC(CC)(CC)C(N)=O,1320 cells,0.1% (inactive)
CCC1=NN2C(=N)/C(=C/c3cc(C)n(-c4ccccc4)c3C)C(=O)N=C2S1,1350 cells,-0.8% (inactive)
CC(C)Cc1ccc(C(C)C(=N)N)cc1 (stereo not drawn),1310 cells,1.1% (inactive)
O=C(Cn1cnc2cc([N+](=O)[O-])ccc2c1=O)NC(=O)NCc1ccccc1,1320 cells,-2.1% (inactive)
O=C(COc1ccccc1)N1CCN=C1SCc1cccc(F)c1,1330 cells,0.4% (inactive)
COc1cc(OC)cc(/C(N)=N/O)c1,1310 cells,0.5% (inactive)
CCN(CC)CCCN=Cc1c(O)n(-c2ccc(C)cc2)c(=O)c2ccccc12,1350 cells,-0.1% (inactive)
COc1cc(/C=C(\C#N)c2nc3c(s2)CC(C)CC3)ccc1O (stereo not drawn),1440 cells,2.5% (inactive)
O=C(CSc1nnc(SCc2ccc(F)cc2)s1)Nc1ccc(C(=O)O)cc1,1300 cells,-1% (inactive)
Cc1cc(=O)oc2cc(OCC3CC(c4ccccc4Cl)=NO3)ccc12 (stereo not drawn),228 cells,168% (active)
CN(C)/C=C(/C(=O)c1ccc(Cl)c(Cl)c1)c1nnnn1-c1ccccc1,1260 cells,0% (inactive)
O=C(O)/C=C/c1ccc2c(c1)OCCO2,1430 cells,-1.2% (inactive)
CCN(CC)c1ccc(/C=N/NC(=O)c2cnccn2)c(O)c1,1050 cells,12.5% (inactive)
CCOCCn1c(-c2ccccc2)nc2ccccc21,1340 cells,-0.7% (inactive)
O=c1[nH]nc(SCCS(=O)(=O)c2ccc(F)cc2)n1-c1ccccc1C(F)(F)F,1270 cells,2.8% (inactive)
O=C(COC(=O)c1cc(S(=O)(=O)N2CCCCC2)ccc1Cl)NCc1ccco1,1080 cells,-1.5% (inactive)
C=CCOC(=O)C1=C(C)NC(SCC(=O)OCC)=C(C#N)C1c1ccc(C)cc1 (stereo not drawn),1350 cells,0.1% (inactive)
CCCC(=O)n1nc(-c2ccccc2)nc1N,1050 cells,0% (inactive)
CCc1ccccc1NC(=O)CSc1nnc(CCNC(=O)OC(C)(C)C)o1,1310 cells,1% (inactive)

SMILES,cell count,nuclear translocation activity
O=[N+]([O-])c1ccc2nc(-c3ccccn3)[nH]c2c1,1380 cells,-0.1% (inactive)
CN(c1ccccc1)S(=O)(=O)c1ccc(Cl)c(C(=O)OCC(=O)NCc2ccco2)c1,1260 cells,-0.2% (inactive)
COc1ccc(NC(=O)c2cn(-c3ccccc3)nc2SC)cc1,1240 cells,0.1% (inactive)
CCOC(=O)c1ccc(-c2ccc(C(=O)Nc3cccnc3)o2)cc1,659 cells,56.9% (active)
COC(=O)CNc1nc(Cl)nc(N2CCC(C)CC2)n1,1320 cells,-0.1% (inactive)
CC(C)Sc1nnc([C@H](Cc2ccccc2)NC(=O)OC(C)(C)C)o1,1410 cells,0.4% (inactive)
C/C(=N\NC(=O)c1cccnc1)c1ccc(-c2ccccc2)cc1,1160 cells,-0.7% (inactive)
O=C(O)C1CCN(C(=O)c2cc(F)cc3c2OCOC3)CC1,1200 cells,-2.6% (inactive)
COc1ccc(C(=O)n2nc(-c3ccc(C)cc3)nc2N)cc1OC,579 cells,100% (active)
Cc1ccc(F)cc1NC(=O)N1CCCN(c2ccc(C(F)(F)F)cn2)CC1,1280 cells,-1% (inactive)
O=C(Nc1nnc(Cc2ccc(Cl)cc2)s1)c1ccncc1,1270 cells,1% (inactive)
COc1ccc(Nc2oc(-c3ccccc3Cl)nc2C#N)cc1,210 cells,156% (active)
NC(=O)N/N=C\c1cccs1,1280 cells,0.1% (inactive)
CC(C)(C)NC(=O)/C(=C/c1cccnc1)NC(=O)c1ccco1,1310 cells,-0.7% (inactive)
CCOc1cccc(-n2nnnc2-c2ccc(OC)cc2)c1,184 cells,63.9% (active)
O=C(O)c1ccccc1OCc1ccccc1Cl,1320 cells,-1.2% (inactive)
COCCNC(=S)N1CCN(C)CC1,1380 cells,-0.3% (inactive)
C=CCNC(=S)N1CCc2[nH]c3ccccc3c2C1,1340 cells,0.9% (inactive)
CCCC(=O)Nc1nc2ccc(NC(=O)c3c(F)c(F)c(OC)c(F)c3F)cc2s1,260 cells,57.6% (active)
COc1cc(NC(=O)c2ccc(CNc3c(N4CCCC4)c(=O)c3=O)cc2)cc(OC)c1OC,1340 cells,-0.2% (inactive)
Oc1c(C=Nc2cccc3nsnc23)ccc2ccccc12,317 cells,154% (active)
COC(=O)c1cn(C(=O)c2ccc(Cl)cc2)c2ccccc12,1100 cells,-1.4% (inactive)
